System: E. coli BW25113 ΔtolC growth inhibition, OD615
Assay: growth inhibitors of E. coli tolC mutant, dose response, strain BW25113 ΔtolC::kan (AID 617)
In short: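 System: E. coli BW25113 ΔtolC::kan bacteria. Amount: 1:1000 diluted subculture inoculum. Medium: LB broth supplemented with kanamycin at 50 µg/mL. Compound dosing: serial dilution series of compound. Schedule: 20 h exposure at 37 °C. Detection: OD615. Measure: IC50 of bacterial growth inhibition. Benchmarks: chloramphenicol control, 30 µM final.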

Compound | IC50
Cc1ccc2oc(=O)n(Cc3ccccc3OC(C)C)c2c1 | 9 µM
C=C(C)COc1ccc(-c2nc(N)ncc2-c2ccc(OC)cc2)c(O)c1 | 10.2 µM
O=C(NCc1ccco1)c1cnn2c1NC(c1ccc(Br)cc1)CC2C(F)(F)F (configuration not stated) | 12.8 µM
O=C(NCc1ccc2c(c1)OCO2)c1ccc(-c2ccc(Cl)cc2)o1 | 5.02 µM
CCc1c(O)nc(SCC(=O)Nc2ccc(C)cc2)n(C2CCCCC2)c1=O | 7.36 µM
CN(C)c1ccc(-c2nn3c(-c4ccncc4)nnc3s2)cc1 | 13.6 µM
C/C(O)=c1/ccc2cccc3nc(C)nc1c23 | 26 µM
CC1CN(c2nc3c(c(=O)n(Cc4ccc(Cl)c(Cl)c4)c(=O)n3C)n2C)CC(C)O1 (configuration not stated) | 20.4 µM
N#Cc1nc(COc2ccc(F)cc2)oc1N1CCN(Cc2ccccc2)CC1 | 14.4 µM
CCOc1cccc(NC(=O)C2CC(=O)N(C)C(=Nc3cccc(F)c3)S2)c1 (configuration not stated) | 15.1 µM
COc1ccc(-c2noc(CCCc3ccccc3)n2)cc1OC | 23.1 µM
COc1cccc(NC(=O)N2CCN(c3cccc(C)c3C)CC2)c1 | 13.4 µM
CCSC(C)CC1C/C(=N/O)c2c(CC)noc2C1 (configuration not stated) | 20.7 µM
Cc1ccc(NC(=O)c2nnn(-c3cc(C)cc(C)c3)c2N)cc1 | 21.9 µM
CCOC(=O)c1c(C)n(C)c2ccc(OCC(O)Cn3nc(C)c(Br)c3C)cc12 (configuration not stated) | 5.74 µM
O=C(Nc1sc2c(c1C(=O)O)CCC2)c1cccs1 | 13.8 µM
CCOC(=O)c1cccc(NC(=O)c2cc3sccc3n2C)c1 | 9.82 µM
Cc1nn(-c2nc3ccccc3[nH]2)c(N)c1-c1ccccc1 | 59.4 µM
O=S(=O)(Nc1cccc2cccnc12)c1ccc(S(=O)(=O)N2CCCC2)cc1 | 15.3 µM
Cc1cc(-c2nnc3n2N=C(c2ccc(-c4ccccc4)cc2)CS3)n[nH]1 | 9.55 µM
Oc1ccc(Cl)cc1-c1cc(-c2ccccc2)n[nH]1 | 6.46 µM
O=C(Nc1ccccc1N1CCCCC1)c1cccs1 | 12.8 µM
Cc1ccc(N(CC(=O)Nc2cccc(C)c2)S(=O)(=O)c2cccc3nonc23)cc1 | 37 µM

Compound | IC50
Cc1ccc(-c2noc(CCC(=O)N3CCCc4ccccc43)n2)cc1 | 12.8 µM
CCN(CC)c1ccc(-c2nn3c(-c4n[nH]c5c4CCC5)nnc3s2)cc1 | 20.8 µM
COC(=O)c1c(C)oc2ccc(OC(=O)c3cccs3)cc12 | 9.49 µM
c1ccc(CN(Cc2ccco2)C(c2ccncc2)c2nnnn2C2CCCC2)cc1 (configuration not stated) | 13.2 µM
O=C(NCc1ccco1)C(c1cccs1)N(C(=O)C1COc2ccccc2O1)c1cccc(O)c1 (configuration not stated) | 11.8 µM
c1coc(CNc2nc(N3CCCCC3)nc3ccccc23)c1 | 16.9 µM
COc1ccc2nc(NC(=O)C3COc4ccccc4O3)sc2c1 (configuration not stated) | 14.5 µM
Cc1ccc(C2CC(c3cccc(Br)c3)Nc3nnnn32)cc1 (configuration not stated) | 13 µM
Cc1ccc(SC/C(O)=C(\C#N)c2nc3ccccc3s2)cc1 | 1.03 µM
O=C(Nc1nnc(-c2ccc(F)cc2)o1)c1ccco1 | 16.3 µM
CC1CC(N(C(=O)c2ccco2)c2ccccc2)c2ccccc2N1 (configuration not stated) | 13.4 µM
CCc1ccc2[nH]c(=O)c(C(c3nnnn3CCOC)N3CCN(c4ccc(F)cc4)CC3)cc2c1 (configuration not stated) | 35.7 µM
Oc1c(CN2CCCCC2)cc(COCc2ccccc2)c2cccnc12 | 13.2 µM
CCc1cc(C(=O)Cc2ccc(F)cc2)c(O)cc1O | 7.76 µM
COc1ccccc1OCCSc1nnnn1-c1ccc(C)cc1 | 18.9 µM
CC(C)(C)c1ccc(Cn2nnc3c(=O)[nH]c(C4CCCN(C(=O)Cc5cccs5)C4)nc32)cc1 (configuration not stated) | 15.6 µM
Cc1ccc(S(=O)(=O)c2nc(Nc3nccs3)sc2Cl)cc1 | 2.48 µM
Fc1ccc(Cn2nnnc2C(c2cccs2)N2CCCCCC2)cc1 (configuration not stated) | 10.5 µM
COc1ccc(NS(=O)(=O)c2cc(C)ccc2NC(=O)c2cc(C)oc2C)cc1 | 58.6 µM
Cn1c(C(=O)N2CCc3ccccc3C2)cc2oc3ccccc3c21 | 7.81 µM
O=C(Nc1ccc(Br)c(Cl)c1)c1ccco1 | 8.74 µM
Cc1ccccc1S(=O)(=O)Cc1ccc(C(=O)N2CCN(c3cccc(C)c3C)CC2)o1 | 30.8 µM
Cc1ccc(C2(c3ccc(C)cc3)NC(=O)N(Cc3c(C)noc3C)C2=O)cc1 | 6.45 µM

Compound | IC50
CCOC(=O)c1csc(Nc2nc3ccc(F)cc3s2)n1 | 5.89 µM
CCn1c2ccccc2c2cc(NC(=O)c3ccco3)ccc21 | 8.97 µM
CC1=CC(C)(C)N(C(=O)c2ccc(F)cc2)c2cc3c(cc21)OCO3 | 12.7 µM
CC1CCCC(C)N1C(=O)CN1CCN(c2nc(-c3ccc(F)cc3)cs2)CC1 (configuration not stated) | 12 µM
CCOC(=O)C1=C(N)OC2=C(C(=O)CCC2)C12C(=O)N1c3c(ccc(C)c32)C(C)=CC1(C)C (configuration not stated) | 13.8 µM
Cc1ccc(C)n1-n1c(C)nc2sc3c(c2c1=O)CCCCC3 | 69.2 µM
CC(C)OCCCNc1ncnc2c1[nH]c1ccc(F)cc12 | 7.21 µM
CCCCN(CCCNC(=O)CN1C(=O)COc2ccccc21)c1ccccc1 | 38.9 µM
Cc1cccc(OCCn2c(NC(=O)c3ccco3)nc3ccccc32)c1 | 11 µM
Oc1ccc(Br)cc1-c1nc2cnccn2c1NC1CCCC1 | 10.5 µM
O=C(Nc1ccc(Cl)cc1)N(Cc1cccs1)Cc1cccs1 | 10.7 µM
C=C(C)COc1ccc(-c2[nH]ncc2Oc2ccccc2OCC)c(O)c1 | 6.14 µM
CCOC(=O)c1cnn(-c2nc3sc4c(c3c(=O)[nH]2)CCCC4)c1N | 0.28 µM
Cc1cc2c(cc(C(=O)OCC(=O)NCc3cccs3)n2C(C)C)o1 | 25 µM
COc1ccccc1-c1cc(C(=O)N2CCN(c3ccccc3OC)CC2)no1 | 17.9 µM
COc1cc(-c2nc(Cc3ccccc3Cl)no2)cc(OC)c1OC | 11.5 µM
CSCSC1=C(C#N)C(c2ccc(Cl)cc2)C(C(C)=O)=C(C)N1 (configuration not stated) | 9.12 µM
O=C(CSc1nnc(Cc2ccccc2)n1Cc1ccco1)NC12CC3CC(CC(C3)C1)C2 | 61.8 µM
COc1cccc(N2CCN(CC(=O)Nc3nc4c(s3)CC(C)CC4)CC2)c1 (configuration not stated) | 10.4 µM
Cc1ccc(-c2csc(N(CC3CCCO3)C(=O)c3ccco3)n2)cc1 (configuration not stated) | 20.8 µM
CCSc1nnc(NC(=O)CSc2nccn2-c2cccc(C)c2C)s1 | 5.29 µM
c1ccc2oc(SCc3nc4ccccc4s3)nc2c1 | 29.1 µM
CC1Cc2ccccc2N1C(=O)Cn1c(=O)oc2cc(S(=O)(=O)NC3CCCC3)ccc21 (configuration not stated) | 4.39 µM

Compound | IC50
CCOC(=O)N1CCC(Nc2nc3ccccc3nc2NS(=O)(=O)c2ccc(Cl)cc2)CC1 | 5.49 µM
Fc1cccc2sc(Nc3nnc(-c4ccco4)o3)nc12 | 2.84 µM
COCc1nnc(NC(=O)c2ccc(S(=O)(=O)N(C)c3ccccc3)cc2)o1 | 6.56 µM
Cc1ccc(C)c(Cn2c(CN(C)Cc3ccccc3)nc3c2c(=O)n(C)c(=O)n3C)c1 | 14.2 µM
CCn1cc(C(=O)O)c(=O)c2cc(OC)ccc21 | 9.67 µM
O=C(CCSc1nnc2scc(-c3ccccc3)n12)Nc1nc(-c2ccccc2)ns1 | 16.6 µM
COc1ccc(Nc2nc(N3CCCC3)c3ccccc3n2)cc1 | 18.3 µM
COC(=O)c1ccc(NC(=O)CN2CCN(c3cccc(Cl)c3)CC2)cc1 | 21.7 µM
Cc1ccc2c3c1C1(C(=O)N3C(C)(C)CC2C)C(C#N)=C(N)Oc2cc(O)ccc21 (configuration not stated) | 2.96 µM
CCSc1oc(-c2ccccc2)nc1S(=O)(=O)c1ccccc1 | 11.1 µM
CCn1cc(C(=O)O)c(=O)c2cc(F)c(N3CCN(C(=O)Nc4ccccc4)CC3)cc21 | < 0.2 µM
CCCCOC(=O)Nc1cc(C(=O)OC)ccc1C(=O)OC | 26.8 µM
CCOC(=O)c1cc(CC)sc1NC(=O)Cc1ccsc1 | 10.3 µM
Cc1ccc(S(=O)(=O)NCCSc2nnnn2-c2cc(C)ccc2C)cc1 | 13.4 µM
Cc1ccc(CN2C(=O)NC(=O)C3(Cc4c(nc5ccccn5c4=O)N4CCCCCC43)C2=O)cc1 (configuration not stated) | 22.2 µM
C=C(C)COc1ccc(-c2n[nH]c(C)c2Oc2ccccc2OC)c(O)c1 | 8.36 µM
O=S(=O)(NC1CCCC1)c1ccc(S(=O)(=O)N(Cc2cccs2)CC2CCCO2)cc1 (configuration not stated) | 21 µM
CCCCOc1ccc(S(=O)(=O)Nc2cc(OC)ccc2OC)cc1 | 16.8 µM
CC1CCCN(c2ccc(C(=O)NCCc3ccccc3)cn2)C1 (configuration not stated) | 49.4 µM
COc1ccc(CN(C(=O)CN2C(=O)COc3ccccc32)C2CCCC2)c(OC)c1 | 19.1 µM
CCN(CCCNC(=O)c1[nH]c(C)c(C(C)=O)c1C)c1cccc(C)c1 | 8.23 µM
CCCCc1ccc(C2C(C#N)=C(N)SC(N)=C2C#N)s1 | 13.8 µM
Fc1cccc(Cl)c1Cn1nnc(-c2ccc3c(c2)OCO3)n1 | 20.3 µM

Compound | IC50
Cc1nc2ncnn2c(N2CCN(C(c3ccccc3)c3ccccc3)CC2)c1C | 6.96 µM
CCCCCCC(=O)N1CCC(c2nc3c(nnn3Cc3ccccc3Cl)c(=O)[nH]2)CC1 | 6.36 µM
CCc1ccc(S(=O)(=O)NCCc2csc(-c3ccccc3)n2)s1 | 8.87 µM
OCCN(CCO)c1nc(N2CCCCC2)c2nc(N(CCO)CCO)nc(N3CCCCC3)c2n1 | 1.38 µM
CC1CCc2nc(NC(=O)c3cc(C(C)(C)C)nn3C)sc2C1 (configuration not stated) | 12.4 µM
CCCCc1ccc(Nc2nc(CCC)cc(=O)[nH]2)cc1 | 14.9 µM
c1ccc(CC2CCN(c3nnnn3-c3ccccc3)CC2)cc1 | 9.95 µM
CCOCCn1c(CN(Cc2ccccc2)Cc2ccccc2)nc2c1c(=O)n(C)c(=O)n2C | 13.2 µM
CN(c1ccccc1)S(=O)(=O)c1ccc(C(=O)Nc2nnc(-c3ccc(F)cc3)o2)cc1 | 0.21 µM
O=C(NCc1ccco1)c1cc2sccc2n1Cc1ccccc1 | 14.4 µM
Cc1ccc(-c2csc3ncnc(Sc4nnc(CN5CCCCCC5=O)o4)c23)cc1 | 21.6 µM
COc1ccc(C)cc1NC(=O)CSc1nnc(COc2ccccc2)n1Cc1ccco1 | 22 µM
O=C(Nc1cccc(Cl)c1)Nc1nccs1 | 11 µM
Cc1cccc(NC(=O)c2cc(NC(=O)C3CCCCC3C(=O)O)ccc2N2CCCCC2)c1 (configuration not stated) | 6.1 µM
Fc1ccc(C(c2ccc(F)cc2)N2CCN(C/C=C/c3ccccc3)CC2)cc1 | 9.08 µM
C(=C\c1ccccc1)/CSc1nnc(-c2ccccn2)n1Cc1ccco1 | 12 µM
Cc1cccc(-n2ncc3c(N4CC(C)CC(C)C4)ncnc32)c1 (configuration not stated) | 12.2 µM
CCCOC(=O)c1ccc(-c2c(C)noc2-c2ccc(OC)cc2O)o1 | 4.71 µM
Cc1cc(C)n(-c2nc3ccccc3nc2N2CCCCCC2)n1 | 18.4 µM
C=CCn1c(NC(C)c2cc(Cl)ccc2O)nc2ccccc21 (configuration not stated) | 6.8 µM
